Laboratory results published in ChEMBL document CHEMBL1139344, “Antagonists of the human A(2A) adenosine receptor. 4. Design, synthesis, and preclinical evaluation of 7-aryltriazolo[4,5-d]pyrimidines” (J Med Chem, 2009).
Values after ≈ are worked out from the molar mass of the structure shown. Active and inactive are the calls of the source. No cut-off for these calls is given here.

Assays:
[1] = biological target: Adenosine receptor A2a (Homo sapiens, UniProt P29274); test: Displacement of radioligand from human recombinant adenosine A2A receptor at 21 degC after 90 mins by cell-based microplate scintillation counting
Sequence of Adenosine receptor A2a (P29274 whole entry): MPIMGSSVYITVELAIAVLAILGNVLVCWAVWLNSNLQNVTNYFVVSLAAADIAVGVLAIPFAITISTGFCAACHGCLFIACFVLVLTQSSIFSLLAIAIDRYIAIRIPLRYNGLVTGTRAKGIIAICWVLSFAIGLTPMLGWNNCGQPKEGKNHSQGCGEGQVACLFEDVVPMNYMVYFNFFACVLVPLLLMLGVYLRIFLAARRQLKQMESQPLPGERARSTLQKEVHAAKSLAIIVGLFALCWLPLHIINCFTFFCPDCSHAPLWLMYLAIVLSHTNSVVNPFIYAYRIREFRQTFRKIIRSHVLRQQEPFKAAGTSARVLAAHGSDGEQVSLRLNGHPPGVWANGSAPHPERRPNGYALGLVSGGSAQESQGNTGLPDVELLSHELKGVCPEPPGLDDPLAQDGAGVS

[2] = biological target: T1, Adenosine receptor A1 (Homo sapiens, UniProt P30542); test: Displacement of radioligand from human recombinant adenosine A1 receptor at 21 degC after 90 mins by cell-based microplate scintillation counting
T1 sequence (P30542 whole entry): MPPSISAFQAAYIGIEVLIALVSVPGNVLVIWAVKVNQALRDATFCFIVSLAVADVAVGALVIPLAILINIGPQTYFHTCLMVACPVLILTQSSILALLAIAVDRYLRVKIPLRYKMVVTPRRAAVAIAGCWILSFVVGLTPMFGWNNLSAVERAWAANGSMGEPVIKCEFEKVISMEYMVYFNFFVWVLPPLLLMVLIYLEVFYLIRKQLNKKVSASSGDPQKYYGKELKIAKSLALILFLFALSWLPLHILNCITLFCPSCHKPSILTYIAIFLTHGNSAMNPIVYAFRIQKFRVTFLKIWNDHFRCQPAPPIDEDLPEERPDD

[3] = biological target: T2, Adenosine receptor A2b (Homo sapiens, UniProt P29275); test: Displacement of radioligand from human recombinant adenosine A2B receptor at 21 degC after 60 mins by cell-based microplate scintillation counting
T2 sequence (P29275 whole entry): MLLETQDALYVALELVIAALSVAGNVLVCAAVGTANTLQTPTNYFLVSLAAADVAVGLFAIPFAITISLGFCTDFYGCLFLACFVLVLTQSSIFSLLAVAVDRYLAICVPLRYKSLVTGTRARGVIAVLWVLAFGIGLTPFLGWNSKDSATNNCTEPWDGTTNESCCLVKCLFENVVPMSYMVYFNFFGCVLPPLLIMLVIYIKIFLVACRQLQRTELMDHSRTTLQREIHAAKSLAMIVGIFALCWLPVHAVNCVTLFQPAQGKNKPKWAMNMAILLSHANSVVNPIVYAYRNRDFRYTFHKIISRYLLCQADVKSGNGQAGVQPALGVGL

[4] = biological target: T3, Adenosine receptor A3 (Homo sapiens, UniProt P0DMS8); test: Displacement of radioligand from human recombinant adenosine A3 receptor at 21 degC after 60 mins by cell-based microplate scintillation counting
T3 sequence (P0DMS8 whole entry): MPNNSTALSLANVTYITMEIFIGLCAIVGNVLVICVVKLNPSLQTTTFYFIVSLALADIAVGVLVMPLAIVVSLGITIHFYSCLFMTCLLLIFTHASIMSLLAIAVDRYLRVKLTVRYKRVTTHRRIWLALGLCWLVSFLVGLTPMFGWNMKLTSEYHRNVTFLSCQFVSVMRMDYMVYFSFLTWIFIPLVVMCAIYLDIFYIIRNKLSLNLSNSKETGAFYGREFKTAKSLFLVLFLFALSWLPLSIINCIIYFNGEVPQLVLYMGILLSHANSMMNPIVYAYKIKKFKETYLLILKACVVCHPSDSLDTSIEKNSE

[5] = tested on: Mus musculus; test: Reversal of haloperidol-induced hypolocomotion in TO mouse assessed as time spent for locomotor activity at 30 mg/kg, po administered 15 mins prior and measured for 60 mins; type: functional, organism-based; parameters: dose 30 mg/kg
[6] = tested on: Rattus norvegicus; test: Reversal of haloperidol-induced hypolocomotion in Sprague-Dawley rat assessed as time spent for locomotor activity at 30 mg/kg, po administered 120 mins prior and measured for 60 mins; type: functional, organism-based; parameters: dose 30 mg/kg
[7] = tested on: Liver microsomes; test: Metabolic stability in rat liver microsomes after 30 mins; type: ADME, Microsome; settings: 0.5 h
Outline: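 Turnover by rodent liver microsomes measured as percent turnover after 30 min.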

[8] = Aqueous solubility in phosphate buffered saline; type: physicochemical

Ki [1] [nM] | Ki [2] [nM] | Ki [3] [nM] | Ki [4] [nM] | Stability [7] | solubility [8] [µM] | SMILES | Activity [5] | Activity [6]
1.9 | 42 | 24 | 203 |  |  | Nc1nc(-c2ccco2)c2nnn(Cc3c(F)cccc3F)c2n1 |  | 
3.9 | 132 | 630 | 693 |  |  | N#Cc1cccc(Cn2nnc3c(-c4ccco4)nc(N)nc32)c1 |  | 
832 | 4140 | 2110 | 3810 |  |  | Nc1nc(-c2ccco2)c2nnn(Cc3cccc(C(=O)O)c3)c2n1 |  | 
73 | 738 | 885 | 1050 | Stable | 30 (≈ 9.52 µg/mL) | N#Cc1ccc(Cn2nnc3c(-c4ccco4)nc(N)nc32)cc1 | inactive | inactive
3.7 | 231 | 646 | 844 | Stable | 30 (≈ 10.1 µg/mL) | Nc1nc(-c2ccco2)c2nnn(Cc3cccc([N+](=O)[O-])c3)c2n1 | inactive | inactive
22 | 1130 | 937 | 2470 | Stable | 30 (≈ 11.7 µg/mL) | CC(C)N(C)C(=O)c1cccc(Cn2nnc3c(-c4ccco4)nc(N)nc32)c1 | inactive | inactive
241 | 4910 | 916 | > 10000 |  |  | NCc1ccc(Cn2nnc3c(-c4ccco4)nc(N)nc32)cc1 |  | 
239 | 1660 | 1780 | 1290 | Stable | 30 (≈ 9.31 µg/mL) | Nc1nc(-c2cc[nH]n2)c2nnn(Cc3ccccc3F)c2n1 | inactive | inactive
6.6 | 400 | 383 | 168 |  |  | Nc1nc(-c2ccco2)c2nnn(Cc3ccccc3[N+](=O)[O-])c2n1 |  | 
2.3 | 76 | 160 | 269 |  |  | Nc1nc(-c2ccco2)c2nnn(Cc3cccc(Cl)c3)c2n1 |  | 
2.2 | 100 | 259 | 736 |  |  | Nc1nc(-c2ccco2)c2nnn(Cc3cccc(C(F)(F)F)c3)c2n1 |  | 
28 | 769 | 440 | 1230 | Stable | 30 (≈ 10.1 µg/mL) | Nc1nc(-c2ccco2)c2nnn(Cc3ccc([N+](=O)[O-])cc3)c2n1 | inactive | inactive
2.2 | 98 | 128 | 450 |  |  | Nc1nc(-c2ccco2)c2nnn(Cc3cc(F)ccc3F)c2n1 |  | 
10.8 | 733 | 593 | 530 | Stable | 30 (≈ 11.3 µg/mL) | CC(C)NC(=O)c1cccc(Cn2nnc3c(-c4ccco4)nc(N)nc32)c1 | inactive | inactive
2.7 | 105 | 109 | 440 | Stable | 30 (≈ 9.31 µg/mL) | Nc1nc(-c2ccco2)c2nnn(Cc3ccccc3F)c2n1 | inactive | inactive
1.6 | 249 | 84 | 1360 |  |  | Nc1nc(-c2ccco2)c2nnn(Cc3ccc(N)c(O)c3)c2n1 |  | 
5.4 | 319 | 741 | 340 |  |  | COc1ccccc1Cn1nnc2c(-c3ccco3)nc(N)nc21 |  | 
8.8 | 77 | 192 | 240 |  |  | Nc1nc(-c2ccco2)c2nnn(Cc3ccco3)c2n1 |  | 

Ki [1] [nM] | Ki [2] [nM] | Ki [3] [nM] | Ki [4] [nM] | Stability [7] | solubility [8] [µM] | SMILES | Activity [5] | Activity [6]
122 | 1170 | 1140 | 2220 |  |  | Nc1nc(-c2ccco2)c2nnn(Cc3cnccn3)c2n1 |  | 
31 | 894 | 423 | 1780 |  |  | Nc1nc(-c2cncs2)c2nnn(Cc3ccccc3F)c2n1 |  | 
400 | 2960 | 1290 | 2810 | Stable | 30 (≈ 9.34 µg/mL) | Nc1nc(-c2cnn[nH]2)c2nnn(Cc3ccccc3F)c2n1 | inactive | inactive
1.8 | 77 | 643 | 563 |  |  | COc1cccc(Cn2nnc3c(-c4ccco4)nc(N)nc32)c1 |  | 
0.7 | 120 | 43 | 1070 |  |  | Nc1nc(-c2ccco2)c2nnn(Cc3ccc(N)c(F)c3)c2n1 |  | 
8.5 | 553 | 271 | 2200 |  | 30 (≈ 9.82 µg/mL) | Nc1nc(-c2nccs2)c2nnn(Cc3ccccc3F)c2n1 | inactive | inactive
11.9 | 291 | 134 | 3010 |  |  | Nc1nc(-c2ccco2)c2nnn(Cc3ccc4[nH]nnc4c3)c2n1 |  | 
116 | 2530 | 443 | 2380 |  |  | CC(=O)Nc1ccc(Cn2nnc3c(-c4ccco4)nc(N)nc32)cc1 |  | 
41 | 599 | 836 | 2110 |  |  | Nc1nc(-c2ncco2)c2nnn(Cc3ccccc3F)c2n1 |  | 
194 | 3620 |  |  | Stable | 30 (≈ 6.07 µg/mL) | Nc1nc(-c2ccco2)c2nn[nH]c2n1 | inactive | inactive
8.5 | 86 | 199 | 338 |  |  | Cc1cnc(-c2nc(N)nc3c2nnn3Cc2ccccc2F)s1 |  | 
2.3 | 110 | 79 | 619 |  |  | Nc1nc(-c2ccco2)c2nnn(Cc3cccc(F)c3F)c2n1 |  | 
3 | 45 | 254 | 360 |  |  | Cc1cccc(Cn2nnc3c(-c4ccco4)nc(N)nc32)c1 |  | 
4 | 314 | 10 | 491 |  |  | Nc1nc(-c2ccco2)c2nnn(Cc3cccc(O)c3)c2n1 |  | 
4.1 | 105 | 907 | 1170 | Stable | 30 (≈ 10.5 µg/mL) | COC(=O)c1cccc(Cn2nnc3c(-c4ccco4)nc(N)nc32)c1 |  | 
3.5 | 190 | 23 | 685 |  |  | Nc1ccc(Cn2nnc3c(-c4ccco4)nc(N)nc32)c(F)c1 |  | 
1.9 | 83 | 122 | 285 | Stable | 30 (≈ 8.77 µg/mL) | Nc1nc(-c2ccco2)c2nnn(Cc3ccccc3)c2n1 | inactive | inactive
3 | 183 | 282 | 341 | Stable | 30 (≈ 9.19 µg/mL) | Cc1ccccc1Cn1nnc2c(-c3ccco3)nc(N)nc21 | inactive | inactive

SMILES | Ki [1] [nM] | Ki [2] [nM] | Ki [3] [nM] | Ki [4] [nM] | Stability [7] | solubility [8] [µM] | Activity [5] | Activity [6]
Nc1nc(-c2ccco2)c2nnn(Cc3ccc4[nH]ncc4c3)c2n1 | 8.6 | 190 | 206 | 2430 |  |  |  | 
Nc1nc(-c2ccco2)c2nnn(Cc3ccc4[nH]ccc4c3)c2n1 | 1.1 | 27 | 59 | 606 |  |  |  | 
Nc1nc(-c2cccs2)c2nnn(Cc3ccccc3F)c2n1 | 8.2 | 154 | 248 | 871 |  |  |  | 
Cc1csc(-c2nc(N)nc3c2nnn3Cc2ccccc2F)n1 | 2.2 | 203 | 53 | 1260 |  |  |  | 
Nc1nc(-c2ccco2)c2nnn(CC3CCCCC3)c2n1 | 8.5 | 230 | 634 | 1140 |  |  |  | 
